Measured values reported in ChEMBL document CHEMBL4414663, “Pyrazole-4-Carboxamide (YW2065): A Therapeutic Candidate for Colorectal Cancer via Dual Activities of Wnt/β-Catenin Signaling Inhibition and AMP-Activated Protein Kinase (AMPK) Activation” (J Med Chem, 2019).
Activity calls are given as the source filed them. The calls are words filed in the database; no cut-off is given here.

Tests used:
[1] = Inhibition of Wnt/beta-Catenin signaling (unknown origin) expressed in recombinant human Wnt-3a-induced Wnt-HEK293 cells incubated for 24 hrs by luciferase reporter gene assay; format: cell-based
Summary of the method: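 Stably transfected Wnt-HEK293 cells, 2000/well in DMEM + 10% FBS, incubated overnight at 37 °C. Compounds pin-transferred, then recombinant human Wnt-3a added (200 ng/mL stock); unstimulated control wells received medium. After 24 h at 37 °C, ONE-Glo luminescence read after 30 min at room temperature; CellTiter-Fluor viability read in parallel. IC50 reported as mean ± SD of three independent experiments.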

SW480 [2] = assay: Growth inhibition of human SW480 cells by Cell-titer-fluor reagent based assay; format: functional
SW480 [3] = assay: Growth inhibition of human SW480 cells at 50 uM by Cell-titer-fluor reagent based assay relative to control; format: functional; settings: read-out: GI
Homo sapiens [4] = species: Homo sapiens; assay: Potency index, ratio of IC50 for pyrvinium to test compound for inhibition of Wnt/beta-Catenin signaling (unknown origin) expressed in recombinant human Wnt-3a-induced Wnt-HEK293 cells incubated for 24 hrs by luciferase reporter gene assay; format: cell-based
Homo sapiens [5] = species: Homo sapiens; assay: Potency index, ratio of IC50 for XAV939 to test compound for inhibition of Wnt/beta-Catenin signaling (unknown origin) expressed in recombinant human Wnt-3a-induced Wnt-HEK293 cells incubated for 24 hrs by luciferase reporter gene assay; format: cell-based
Homo sapiens [6] = species: Homo sapiens; assay: Inhibition of Wnt/beta-Catenin signaling (unknown origin) expressed in recombinant human Wnt-3a-induced Wnt-HEK293 cells assessed as increase in beta-catenin degradation at 1 uM by Western blot analysis; format: cell-based
[7] = molecular target: AMP-activated protein kinase, AMPK (Homo sapiens) (UniProt P54646+O43741+P54619+Q9UGJ0+Q9Y478+Q13131+Q9UGI9); assay: Activation of AMPK in HEK293 cells over-expressing Axin-1 assessed as increase in AMPK phosphorylation at T172 residue at 10 uM incubated for 24 hrs by Western blot analysis; format: cell-based

IC50 [1] [nM]	GI50 (SW480 [2]) [nM]	Structure (SMILES)	inhibition of growth at 50 µM (SW480 [3]) [%]	also measured
> 1000	–	CCc1ccccc1-n1ncc(C(=O)Nc2ccc3ccccc3c2)c1C	–	–
> 1000	–	CCc1ccccc1-n1ncc(C(=O)Nc2cc3ccccc3cn2)c1C	–	–
6	–	CN(C)c1c(C(=O)Nc2ccc3ccccc3n2)cnn1-c1ccccc1	–	–
26	7200	Cc1cccc(C)c1-n1ncc(C(=O)Nc2ccc3ccccc3n2)c1C	> 50	–
16	–	Cc1c(C(=O)Nc2ccc3ccccc3n2)cnn1-c1ccc(F)cc1F	–	–
2.2	–	Cc1cccnc1-n1ncc(C(=O)Nc2ccc3ccccc3n2)c1C	–	–
140	–	O=C(Nc1ccc2ccccc2n1)c1nn(-c2ccccc2)c2c1CCC2	–	–
1.2	9700	CCc1ccccc1-n1ncc(C(=O)Nc2ccc3ccccc3n2)c1C	> 50	–
380	–	CCc1ccccc1-n1ncc(C(=O)Nc2cccc(C)n2)c1C	–	–
67	–	CCc1ccccc1-n1nc(C(=O)Nc2ccc3ccccc3n2)cc1C	–	–
29	–	O=C(Nc1ccc2ccccc2n1)c1cnn(-c2ccccc2)c1Cl	–	–
1.7	–	CCc1c(C(=O)Nc2ccc3ccccc3n2)cnn1-c1ccccc1	–	–
637	–	Cc1cc(C(=O)Nc2ccc3ccccc3n2)nn1-c1ccccc1	–	–
14	9000	Cc1c(C(=O)Nc2ccc3ccccc3n2)cnn1-c1cccc(Cl)c1F	> 50	–
2.2	23900	Cc1c(C(=O)Nc2ccc3ccccc3n2)cnn1-c1ccccc1	> 50	Ratio IC50 (Homo sapiens [4]): > 300; Ratio IC50 (Homo sapiens [5]): > 200
450	> 50000	Oc1nc(-c2ccc(C(F)(F)F)cc2)nc2c1CSCC2	–	–
750	3700	Cc1cc(/C=C/c2ccc3cc(N(C)C)ccc3[n+]2C)c(C)n1-c1ccccc1 [PYRVINIUM]	–	inhibition (Homo sapiens [6]): Active
0.92	33300	Cc1c(C(=O)Nc2ccc3ccccc3n2)cnn1-c1ccccc1F	> 50	–
–	–	Cc1ccccc1-n1nnc(C(=O)Nc2ccc3ccccc3n2)c1C	–	Activity [7]: Active; inhibition (Homo sapiens [6]): Active
260	–	O=C(Nc1ccc2ccccc2n1)c1nn(-c2ccccc2)c2c1CCCC2	–	–
3.2	3900	Cc1c(C(=O)Nc2ccc3ccccc3n2)cnn1-c1c(F)cccc1Br	> 50	–
250	–	Cc1ccccc1-n1nc(C(=O)Nc2ccc3ccccc3n2)cc1C	–	–
14	24600	Cc1ccc(C)c(-n2ncc(C(=O)Nc3ccc4ccccc4n3)c2C)c1	> 50	–
15	17300	CC(C)c1c(C(=O)Nc2ccc3ccccc3n2)cnn1-c1ccccc1	> 50	–
3.7	–	O=C(Nc1ccc2ccccc2n1)c1cnn(-c2ccccc2)c1Br	–	–
1.6	–	Cc1c(C(=O)Nc2ccc3ccccc3n2)cnn1-c1c(F)cccc1F	–	–
